In assay [1] the test system is HL-60. Nature of the assay: Induction of human HL60 cell differentiation by NBT reduction assay. The format is functional, cell-based. Summed up:
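HL-60 cells in RPMI1640 with 5% FBS were seeded at about 8 × 10⁴ cells/mL and given compound from a 2 mM ethanol stock (final ethanol below 0.5%) for 4 days. Differentiation was scored by NBT reduction: 20 min at 37 °C with 0.2% NBT and 200 ng/mL TPA, counting formazan-positive cells among at least 200. EC₅₀ is the concentration differentiating 50% of cells with compound alone.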

Assay [2] deals with HL-60. Nature of the assay: Synergistic induction of human HL60 cell differentiation in presence of RAR agonist Am80 at 1 X 10^-10 M. The format is functional. Summed up:
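Synergy was tested in HL-60 cells given test compound together with 1 × 10⁻¹⁰ M Am80 for 4 days, with each agent also assayed alone. Differentiation was scored by NBT reduction (0.2% NBT, 200 ng/mL TPA, 20 min, 37 °C; ≥200 cells). SEC₅₀ is the concentration giving 50% differentiated cells in the presence of Am80.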

The subject of assay [3] is HL-60. Nature of the assay: Inhibition of Am80-induced cell differentiation in human HL60 cells by NBT reduction assay. The class given is functional, cell-based. Summed up:
(§1)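 Cells were co-treated with 3.3 × 10⁻¹⁰ M Am80 plus test compound (ethanol, final below 0.5%), seeded at about 8 × 10⁴ cells/mL in RPMI1640 with 5% FBS, and held 4 days. The percentage of differentiated cells was determined by NBT/TPA reduction (20 min, 37 °C), counting at least 200 cells.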

The subject of assay [4] is HL-60. Nature of the assay: Inhibition of Am80-induced cell differentiation in human HL60 cells at 1 x 10^-6 M after 4 days by NBT reduction assay. The format is functional. To be noted: HL-60, 96 h. Summed up: as §1
Assay [5] concerns HL-60. In words: Inhibition of Am80-induced cell differentiation in human HL60 cells at 1 x 10^-7 M after 4 days by NBT reduction assay. The class given is functional. As to conditions: HL-60, 96 h. An outline of the steps: as §1
The target of assay [6] is Retinoic acid receptor alpha (Homo sapiens) (UniProt P10276). In words: Antagonist activity at human RARalpha expressed in COS-1 cells assessed as inhibition of Am80-induced transactivation by luciferase reporter gene assay.
Assay [7] deals with Retinoic acid receptor beta (Homo sapiens) (UniProt P10826). In words: Antagonist activity at human RARbeta expressed in COS-1 cells assessed as inhibition of Am80-induced transactivation by luciferase reporter gene assay. (In general: A reporter such as luciferase makes a cellular process visible.)
In assay [8] the test system is Retinoid X receptor gamma (Mus musculus). Nature of the assay: Antagonist activity at mouse RXRgamma expressed in COS-1 cells assessed as inhibition of PA024-induced transactivation by luciferase reporter gene assay.
The subject of assay [9] is Retinoid X receptor beta (Mus musculus). Nature of the assay: Antagonist activity at mouse RXRbeta expressed in COS-1 cells assessed as inhibition of PA024-induced transactivation by luciferase reporter gene assay.
Assay [10] addresses Retinoic acid receptor RXR-alpha (Mus musculus) (UniProt P28700). In words: Antagonist activity at mouse RXRalpha expressed in COS-1 cells assessed as inhibition of PA024-induced transactivation by luciferase reporter gene assay.
Assay [11] has as its target Retinoic acid receptor gamma (Homo sapiens) (UniProt P13631). In words: Antagonist activity at human RARgamma expressed in COS-1 cells assessed as inhibition of ATRA-induced transactivation by luciferase reporter gene assay.

The term EC50 denotes the concentration that produces a half-maximal response.

Structures are written as SMILES. Activity calls are given as the source filed them. The calls are words filed in the database; no cut-off is given here. Bounds are passed on as bounds.

Sequence of Retinoic acid receptor beta (Homo sapiens) (P10826 whole entry, looked up): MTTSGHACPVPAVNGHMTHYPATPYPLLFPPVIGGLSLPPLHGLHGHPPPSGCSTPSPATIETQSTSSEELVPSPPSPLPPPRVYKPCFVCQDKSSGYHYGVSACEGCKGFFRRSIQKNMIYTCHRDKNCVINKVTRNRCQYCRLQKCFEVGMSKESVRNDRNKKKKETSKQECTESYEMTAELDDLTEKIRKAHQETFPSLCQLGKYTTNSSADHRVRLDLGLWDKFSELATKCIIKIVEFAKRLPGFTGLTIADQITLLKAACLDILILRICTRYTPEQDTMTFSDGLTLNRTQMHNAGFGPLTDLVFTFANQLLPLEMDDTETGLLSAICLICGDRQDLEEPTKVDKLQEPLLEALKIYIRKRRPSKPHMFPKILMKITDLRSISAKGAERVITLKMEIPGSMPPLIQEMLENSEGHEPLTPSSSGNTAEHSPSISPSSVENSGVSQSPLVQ
Sequence of Retinoic acid receptor gamma (Homo sapiens) (P13631 whole entry, looked up): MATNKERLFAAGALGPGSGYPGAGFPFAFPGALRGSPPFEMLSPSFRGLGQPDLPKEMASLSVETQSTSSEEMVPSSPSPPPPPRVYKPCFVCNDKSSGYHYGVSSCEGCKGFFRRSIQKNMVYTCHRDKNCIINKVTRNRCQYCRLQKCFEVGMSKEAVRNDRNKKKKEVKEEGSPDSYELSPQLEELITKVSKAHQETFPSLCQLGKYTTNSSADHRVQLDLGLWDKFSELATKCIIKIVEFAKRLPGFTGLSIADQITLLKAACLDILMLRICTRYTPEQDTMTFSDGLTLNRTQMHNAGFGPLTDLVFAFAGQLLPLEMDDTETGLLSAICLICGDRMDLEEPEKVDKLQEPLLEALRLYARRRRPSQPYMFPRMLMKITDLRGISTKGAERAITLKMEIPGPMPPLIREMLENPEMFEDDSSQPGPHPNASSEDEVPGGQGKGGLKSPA
Sequence of Retinoic acid receptor RXR-alpha (Mus musculus) (P28700 whole entry, looked up): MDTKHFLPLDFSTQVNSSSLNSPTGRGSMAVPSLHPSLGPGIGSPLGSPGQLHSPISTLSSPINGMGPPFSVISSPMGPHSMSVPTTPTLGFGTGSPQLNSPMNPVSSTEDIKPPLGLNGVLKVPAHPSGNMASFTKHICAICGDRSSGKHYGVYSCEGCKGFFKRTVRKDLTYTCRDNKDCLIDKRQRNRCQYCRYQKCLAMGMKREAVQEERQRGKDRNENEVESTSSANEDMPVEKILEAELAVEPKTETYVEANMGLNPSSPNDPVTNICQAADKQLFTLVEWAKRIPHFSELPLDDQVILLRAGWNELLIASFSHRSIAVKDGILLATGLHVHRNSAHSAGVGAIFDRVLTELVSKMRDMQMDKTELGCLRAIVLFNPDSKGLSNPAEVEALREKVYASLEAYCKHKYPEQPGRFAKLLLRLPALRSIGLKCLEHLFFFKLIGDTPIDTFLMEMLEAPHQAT
Sequence of Retinoic acid receptor alpha (Homo sapiens) (P10276 whole entry, looked up): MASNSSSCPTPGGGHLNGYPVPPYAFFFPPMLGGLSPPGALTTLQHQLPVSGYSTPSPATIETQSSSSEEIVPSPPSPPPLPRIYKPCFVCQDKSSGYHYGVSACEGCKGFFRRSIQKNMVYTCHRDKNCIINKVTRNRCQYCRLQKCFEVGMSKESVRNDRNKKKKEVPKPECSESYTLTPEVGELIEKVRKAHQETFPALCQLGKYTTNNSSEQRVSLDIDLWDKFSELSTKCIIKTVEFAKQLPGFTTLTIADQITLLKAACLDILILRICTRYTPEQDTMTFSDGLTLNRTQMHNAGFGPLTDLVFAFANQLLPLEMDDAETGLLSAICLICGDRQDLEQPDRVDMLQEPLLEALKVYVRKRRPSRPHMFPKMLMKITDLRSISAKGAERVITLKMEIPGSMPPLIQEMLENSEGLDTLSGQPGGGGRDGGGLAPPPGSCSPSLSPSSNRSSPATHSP

In the case of `CC1(C)CCC(C)(C)c2cc(N(CC3CC3)c3ccc(C(=O)O)cc3)ccc21`, the EC50 result in [1] (hl-60) is “Not Active”. Also, the SEC50 in assay [2] worked out at 8.1 ×10⁻¹⁰ M.
For `CCCCCCCCN(c1ccc(C(=O)O)cc1)c1ccc2c(c1)C(C)(C)CCC2(C)C`, the inhibition result in assay [3] is “Dose-dependent effect”. In addition, the result in assay [1] was inactive. The Differentiated cells % at 1 µM in assay [4] was less than 10%.
For the molecule `CC1(C)CCC(C)(C)c2cc(N(Cc3ccc4ccccc4c3)c3ccc(C(=O)O)cc3)ccc21`, the inhibition result in assay [3] was “Dose-dependent effect”. In addition, in assay [1], the outcome was inactive. Further, in assay [5], the Differentiated cells % at 0.1 µM was determined as 30%. This molecule also registered a Differentiated cells % at 1 µM in [4] of less than 10%.
`CCCCCCCN(c1ccc(C(=O)O)cc1)c1ccc2c(c1)C(C)(C)CCC2(C)C`: the inhibition result in assay [6], in [7], in assay [3] and in [11] was “Dose-dependent effect” throughout. Also, the inhibition entry in [8], in assay [9] and in assay [10] was “inactive” throughout. In addition, the outcome in assay [1] was inactive. For the same molecule, the Differentiated cells % at 1 µM in assay [4] was less than 10%.
In the case of `CC1(C)CCC(C)(C)c2cc(N(Cc3ccccc3-c3ccccc3)c3ccc(C(=O)O)cc3)ccc21`, the inhibition entry in assay [3] was “Dose-dependent effect”. Also, the outcome in assay [1] was inactive. In addition, the Differentiated cells % at 0.1 µM in [5] stood at 10%. The molecule also returned a Differentiated cells % at 1 µM in assay [4] of less than 10%.
Take `CC1(C)CCC(C)(C)c2cc(Nc3ccc(C(=O)O)cc3)ccc21`: the EC50 in assay [1] (Homo sapiens, HL-60, read-out: EC50) was found to be 0.68 µM. Further, the SEC50 in assay [2] was determined as 2 ×10⁻⁸ M.
`CC1(C)CCC(C)(C)c2cc(N(Cc3ccc(C(F)(F)F)cc3)c3ccc(C(=O)O)cc3)ccc21`: the inhibition entry in assay [3] was “Dose-dependent effect”. Also, the outcome in [1] was inactive. This molecule also gave a Differentiated cells % at 1 µM in [4] of less than 10%.
On to `CC1(C)CCC(C)(C)c2cc(N(Cc3ccccc3)c3ccc(C(=O)O)cc3)ccc21`, for which, in assay [1], the outcome was inactive.
On to `CCOc1c(F)c(F)c(CN(c2ccc(C(=O)O)cc2)c2ccc3c(c2)C(C)(C)CCC3(C)C)c(F)c1F`, for which the inhibition entry in assay [6], in [7], in assay [3] and in assay [11] was “Dose-dependent effect” in each case. The inhibition result in assay [8], in assay [9] and in assay [10] was “inactive” each time. The outcome in [1] was inactive. This molecule also returned a Differentiated cells % at 0.1 µM in assay [5] of less than 10%. In [4], the Differentiated cells % at 1 µM is less than 10%.
In the case of `Cc1ccc(CN(c2ccc(C(=O)O)cc2)c2ccc3c(c2)C(C)(C)CCC3(C)C)cc1`, the inhibition entry in assay [3] was “Dose-dependent effect”. Also, in assay [1], the outcome was inactive. In assay [4], this molecule gave a Differentiated cells % at 1 µM of less than 10%.

The values above are taken from ChEMBL document CHEMBL1764950, “Diphenylamine-based retinoid antagonists: regulation of RAR and RXR function depending on the N-substituent” (Bioorg Med Chem, 2011).
